For twelve compounds, Activity, EC50 and mortality results are on record in ChEMBL document CHEMBL1156600, “Diacarperoxides, norterpene cyclic peroxides from the sponge Diacarnus megaspinorhabdosa” (J Nat Prod, 2008).

≈ marks a conversion by molar mass, not a printed value. Calls of active or inactive are those of the source. No cut-off for these calls is given here.

One series deals with PC-12. Kind of series: Cytotoxicity against rat PC12 cells by MTT assay. The class given is functional, cell-based. Summed up:
(§1)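 Antiproliferative MTT (microculture tetrazolium) read-out in cancer cell lines: HeLa human cervix carcinoma, L5178Y mouse lymphoma, PC12 rat […] cells.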
For orientation: Tetrazolium dyes change colour on reduction, which living cells bring about.

For the next series, the system named is HeLa. Kind of series: Cytotoxicity against human HeLa cells by MTT assay. The class given is functional, cell-based. Summed up: as §1
Another series concerns L5178Y. Kind of series: Cytotoxicity against mouse L5178Y cells by MTT assay. The class given is functional, cell-based. Summed up:
as §1

Series [1] can be described thus: Toxicity in Artemia salina assessed as mortality at 10 ug/ml after 48 hrs. The class given is organism-based. Conditions: in vivo, read-out: Activity.
Series [2] in a line: Toxicity in Artemia salina assessed as mortality at 10 ug/ml after 24 hrs. The class given is organism-based. To be noted: in vivo, read-out: Activity.

A word on the EC50: it is the concentration at which the effect is half-maximal. As for `COC(=O)[C@H](C)[C@@H]1CC[C@@](C)(CCC2=C(C)C(=O)CCC2(C)C)OO1` [METHYL DIACARNOATE A], the outcome in the series with PC-12 and with HeLa was inactive. In the series on L5178Y, this compound gave an EC50 below 3 µg/mL.

As for `CCCC(O)CCC(C)(O)CC/C=C(\C)CCC1=C(C)CCCC1(C)C` (centres undefined) [DIACARDIOL A], the EC50 in the series with PC-12 is above 10 µg/mL; in the series with HeLa, above 10 µg/mL; with L5178Y, 4.8 µg/mL (≈ 13.2 µM). The mortality at 48 h, 10 ug/ml in series [1] is 40%. The mortality at 24 h, 10 ug/ml in series [2] amounted to 20%.

As for `COC(=O)[C@H](C)[C@H]1CC[C@@](C)(CCC2=C(C)C(=O)CCC2(C)C)OO1` [DIACARPEROXIDE A], the outcome in the series with PC-12 and in the series on HeLa was inactive. In series [1], the mortality at 48 h, 10 ug/ml turned out to be 55%. In series [2], the mortality at 24 h, 10 ug/ml worked out at 35%. The EC50 in the series on L5178Y was above 10 µg/mL.

`C=C1CCCC(C)(C)C1(O)CC/C(C)=C/CC[C@]1(C)CC[C@H]([C@@H](C)C(=O)OC)OO1` (some centres undefined) [EPIMUQUBILIN B]: the EC50 in the series with PC-12 was 6 µg/mL (≈ 14.2 µM); in the series with HeLa, 1 µg/mL (≈ 2.37 µM); with L5178Y, below 0.1 µg/mL. In series [1], the mortality at 48 h, 10 ug/ml was 60%. Also, the mortality at 24 h, 10 ug/ml in series [2] was determined as 45%.

On to `CC1=C(CC[C@]2(C)CC[C@H]([C@@H](C)C(=O)O)OO2)[C@@]2(C)CCCC(C)(C)[C@@H]2CC1=O` [DIACARPEROXIDE F], for which the EC50 stood at 0.8 µg/mL (≈ 1.97 µM) in the series on PC-12, 0.6 µg/mL (≈ 1.48 µM) in the series on HeLa and 0.06 µg/mL (≈ 0.148 µM) in the series on L5178Y.

Regarding `COC(=O)[C@H](C)[C@@H]1CC[C@@](C)(CCC(=O)C(C)(C)CCCC(C)=O)OO1` [DIACARPEROXIDE C], the outcome in the series with PC-12 and in the series on HeLa was inactive. Also, in series [1], the mortality at 48 h, 10 ug/ml is 55%. Further, the mortality at 24 h, 10 ug/ml in series [2] is 35%. Further, the EC50 in the series with L5178Y is above 10 µg/mL.

In the case of `CC1=C(CC[C@]2(C)CC[C@H]([C@@H](C)C(=O)O)OO2)[C@]2(C)CCCC(C)(C)[C@H]2CC1` [DIACARPEROXIDE D], the EC50 was 8.1 µg/mL (≈ 20.6 µM) in the series on PC-12, 0.17 µg/mL (≈ 0.433 µM) in the series on HeLa and below 0.1 µg/mL in the series with L5178Y.

Consider `CC1=C(CC/C(C)=C/CC[C@@]2(C)CC[C@@H]([C@H](C)C(=O)O)OO2)C(C)(C)CCC1` [EPIMUQUBILIN A], for which the EC50 in the series with PC-12 is above 10 µg/mL; in the series with HeLa, 7.2 µg/mL (≈ 18.3 µM); with L5178Y it was 0.28 µg/mL (≈ 0.713 µM). Moreover, the mortality at 48 h, 10 ug/ml in series [1] worked out at 50%. Besides, in series [2], the mortality at 24 h, 10 ug/ml amounted to 25%.

For the compound `COC(=O)[C@H](C)[C@H]1CC[C@@](C)(CCC2=C(C)CCCC2(C)C)OO1` [NUAPAPUIN A METHYL ESTER], the values for the EC50 in the series on PC-12, in the series with HeLa and in the series with L5178Y were 6.2 µg/mL (≈ 18.3 µM), 5.5 µg/mL (≈ 16.2 µM) and 0.76 µg/mL (≈ 2.25 µM), respectively. Moreover, the mortality at 48 h, 10 ug/ml in series [1] came to 100%. In series [2], the mortality at 24 h, 10 ug/ml is 100%.

Take `COC(=O)[C@H](C)[C@H]1CC[C@@](C)(CCC2=C(C)C(=O)C[C@@H]3C(C)(C)CCC[C@@]23C)OO1` [DIACARPEROXIDE G]: the EC50 in the series on PC-12 is above 10 µg/mL; in the series on HeLa, above 10 µg/mL; in the series with L5178Y, 2 µg/mL (≈ 4.76 µM). In addition, the mortality at 48 h, 10 ug/ml in series [1] is 60%. The mortality at 24 h, 10 ug/ml in series [2] came to 50%.

For the compound `COC(=O)[C@H](C)[C@@H]1CC[C@@](C)(CCC2=C(C)CCCC2(C)C)OO1`, the result in the series with PC-12, with HeLa and in the series on L5178Y was inactive. In addition, in series [1], the mortality at 48 h, 10 ug/ml worked out at 65%. For the same compound, in series [2], the mortality at 24 h, 10 ug/ml turned out to be 25%.

In the case of `COC(=O)[C@@H](C)[C@@H]1CC[C@](C)(CCC(=O)C(C)(C)CCCC(C)=O)OO1` [DIACARPEROXIDE B], the result in the series on PC-12 and in the series with HeLa was inactive. Also, in series [1], the mortality at 48 h, 10 ug/ml is 55%. The mortality at 24 h, 10 ug/ml in series [2] turned out to be 45%. Further, a half-maximal effect with L5178Y (EC50) was put at 10 µg/mL (≈ 27 µM).
